{"source": "PubChem BioAssay AID602148", "about": "(NMMLSC, 2011)", "system": "U937 deltaST FPR, LDV-FITC VLA-4 binding, flow cytometry", "test": "GTPase hits reducing LDV-FITC binding to VLA-4 – U937 deltaST FPR cells, flow cytometry, mechanism study for Ras-related GTPase inhibitor project (AID 602148)", "conditions": "at 50 µM; stronger effect = higher value", "summary_of_the_method": "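System: deltaST-FPR-expressing U937 cells; measure: LDV-FITC binding decline over time, graded none, weak, strong; controls: unlabeled LDV excess as nonspecific control; schedule: flow acquisition 1024 s at 37 °C, compounds after plateau; measured by: flow cytometry, mean channel fluorescence of bound LDV-FITC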", "note": "Activity calls are given as the source filed them.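 Rule for the calls: active = a drop over time in fluorescent ligand binding to the VLA-4 integrin, graded weak or strong, level 1 or 2; inactive = no binding drop, level 0.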", "data": [{"compound": "CC1(C)Cc2c(sc(NC(=S)NC(=O)C3CCCCC3)c2C(=O)O)CO1", "values": [{"measurement": "VLA-4 affinity decrease level (0-2)", "result": 1}]}, {"compound": "Cc1cccc(C(=O)NC(=S)Nc2sc3c(c2C(=O)O)CC(C)(C)OC3)c1", "values": [{"measurement": "VLA-4 affinity decrease level (0-2)", "result": "0 (inactive)"}]}, {"compound": "CC1(C)Cc2c(sc(NC(=S)NC(=O)c3ccc(Br)cc3)c2C(=O)O)CO1", "values": [{"measurement": "VLA-4 affinity decrease level (0-2)", "result": 2}]}, {"compound": "COc1ccc(C(=O)NC(=S)Nc2sc3c(c2C(=O)O)CC(C)(C)OC3)cc1", "values": [{"measurement": "VLA-4 affinity decrease level (0-2)", "result": 1}]}, {"compound": "CC1(C)Cc2c(sc(NC(=S)NC(=O)c3ccccc3F)c2C(=O)O)CO1", "values": [{"measurement": "VLA-4 affinity decrease level (0-2)", "result": "0 (inactive)"}]}, {"compound": "CC1(C)Cc2c(sc(NC(=S)NC(=O)c3cccc(Br)c3)c2C(=O)O)CO1", "values": [{"measurement": "VLA-4 affinity decrease level (0-2)", "result": 2}]}, {"compound": "CC1(C)Cc2c(sc(NC(=S)NC(=O)c3ccco3)c2C(=O)O)CO1", "values": [{"measurement": "VLA-4 affinity decrease level (0-2)", "result": "0 (inactive)"}]}, {"compound": "CC1(C)Cc2c(sc(NC(=S)NC(=O)c3ccc(F)cc3)c2C(=O)O)CO1", "values": [{"measurement": "VLA-4 affinity decrease level (0-2)", "result": "0 (inactive)"}]}, {"compound": "CC1(C)Cc2c(sc(NC(=S)NC(=O)c3cccs3)c2C(=O)O)CO1", "values": [{"measurement": "VLA-4 affinity decrease level (0-2)", "result": "0 (inactive)"}]}, {"compound": "CCC1(C)Cc2c(sc(NC(=S)NC(=O)c3ccccc3)c2C(=O)O)CO1", "note": "(stereo not drawn)", "values": [{"measurement": "VLA-4 affinity decrease level (0-2)", "result": "0 (inactive)"}]}, {"compound": "COc1ccccc1C(=O)NC(=S)Nc1sc2c(c1C(=O)O)CC(C)(C)OC2", "values": [{"measurement": "VLA-4 affinity decrease level (0-2)", "result": 1}]}, {"compound": "COc1cccc(C(=O)NC(=S)Nc2sc3c(c2C(=O)O)CC(C)(C)OC3)c1", "values": [{"measurement": "VLA-4 affinity decrease level (0-2)", "result": 2}]}, {"compound": "Cc1ccccc1C(=O)NC(=S)Nc1sc2c(c1C(=O)O)CC(C)(C)OC2", "values": [{"measurement": "VLA-4 affinity decrease level (0-2)", "result": "0 (inactive)"}]}, {"compound": "Cc1ccc(C(=O)NC(=S)Nc2sc3c(c2C(=O)O)CC(C)(C)OC3)cc1", "values": [{"measurement": "VLA-4 affinity decrease level (0-2)", "result": "0 (inactive)"}]}, {"compound": "O=C(NC(=S)Nc1sc2c(c1C(=O)O)CC1(CCCC1)OC2)c1ccccc1", "values": [{"measurement": "VLA-4 affinity decrease level (0-2)", "result": "0 (inactive)"}]}, {"compound": "CC1(C)Cc2c(sc(NC(=S)NC(=O)c3ccccc3Br)c2C(=O)O)CO1", "values": [{"measurement": "VLA-4 affinity decrease level (0-2)", "result": 2}]}, {"compound": "CC(C)(C)C1Cc2c(sc(NC(=S)NC(=O)c3ccccc3)c2C(=O)O)CO1", "note": "(stereo not drawn)", "values": [{"measurement": "VLA-4 affinity decrease level (0-2)", "result": "0 (inactive)"}]}, {"compound": "CC1(C)Cc2c(sc(NC(=S)NC(=O)c3cccc(F)c3)c2C(=O)O)CO1", "values": [{"measurement": "VLA-4 affinity decrease level (0-2)", "result": 1}]}]}
